In brackets after ≈: the same amount, converted by molar mass. Activity calls are given as the source filed them. The calls are words filed in the database; no cut-off is given here.
Experiments:
Bacillus subtilis = assay: Bactericidal activity against Bacillus subtilis in aerobic condition; assay type: functional, organism-based
Summary of the method: (§1)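 From the MIC plates, 10 µL from each well without growth was streaked onto agar suited to the organism and incubated under that organism's growth conditions. Colonies were then counted; MBC = lowest concentration allowing ≤1 colony, i.e. killing 99.9% of bacteria.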

Salmonella enterica = assay: Bactericidal activity against Salmonella enterica in aerobic condition; assay type: functional, organism-based
Summary of the method: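 MH broth; log-phase bacteria (OD600 ~0.6) diluted to ~10^5 bacteria/mL and exposed to two-fold serial dilutions (0–500 µM; 0.2% DMSO final as vehicle control) at 37 °C, aerobic, 18–24 h. MIC is the lowest concentration preventing visible growth (OD600). MBC is found by streaking 10 µL from no-growth wells onto agar; the MBC is the concentration where ≤1 colony grew. n = 3.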

Blautia producta = assay: Bactericidal activity against Clostridium coccoides in anaerobic condition; assay type: functional, organism-based; summary of the method: as §1
Penicillium verrucosum = assay: Fungicidal activity against Penicillium verrucosum; assay type: functional, organism-based
Summary of the method: (§2)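 Filamentous fungi grown on potato dextrose agar and tested in RPMI medium with two-fold serial dilutions (0–500 µM, 0.2% DMSO final). Plates held at room temperature for 2 to 5 days, then OD600 read; MIC taken as the lowest concentration with no visible growth. The fungicidal endpoint is ≤1 colony after streaking 10 µL of no-growth wells on agar. n = 3.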

[1] = tested on: Streptococcus thermophilus; assay: Bactericidal activity against Streptococcus thermophilus in anaerobic condition; assay type: functional, organism-based
Summary of the method: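 S. thermophilus grown in BHI and brought to log phase (OD600 ~0.6). It is diluted to ~10^5 bacteria/mL and exposed to two-fold serial dilutions (0–500 µM, 0.2% DMSO final) at 37 °C in an anaerobic cabinet for 18–24 h. MIC read by OD600 as the lowest concentration with no visible growth. The MBC is the concentration where ≤1 colony grew after streaking 10 µL of no-growth wells on agar. Triplicate.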

Escherichia coli [2] = assay: Bactericidal activity against Escherichia coli […] K88 in aerobic condition; assay type: functional, organism-based
Clostridium perfringens = assay: Antimicrobial activity against Clostridium perfringens after 24 to 72 hrs in anaerobic condition by two-fold serial dilutions method; assay type: functional
Summary of the method: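 C. perfringens grown in BHI at 37 °C anaerobically and brought to log phase (OD600 ~0.6). About 10^5 bacteria/mL with two-fold serial dilutions 0–500 µM, DMSO 0.2% final as control. Incubated 24 h at 37 °C in anaerobic cabinet; OD600 read; MIC = lowest concentration with no visible growth. Independent triplicate.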

Vibrio diabolicus = assay: Antimicrobial activity against Vibrio diabolicus after 18 to 24 hrs in aerobic condition by two-fold serial dilutions method; assay type: functional
Summary of the method: (§3)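 Colonies grown overnight (~16 h) in Mueller-Hinton broth at 37 °C, 200 rpm, diluted 1/100 and grown to log phase (OD600 ~0.6), then diluted to ~10^5 bacteria/mL. Exposed to 0 to 500 µM in 1:2 series (0.2% DMSO final control), aerobic, 37 °C, 18–24 h. OD600 read; MIC = lowest concentration without visible growth; n = 3.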

Enterococcus faecalis [3] = assay: Antimicrobial activity against Enterococcus faecalis after 18 to 24 hrs in anaerobic condition by two-fold serial dilutions method; assay type: functional
Summary of the method: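 BHI preculture at 37 °C brought to log phase (OD600 ~0.6), then ~10^5 bacteria/mL exposed to 0 to 500 µM (1:2 dilutions, 0.2% DMSO final control). Anaerobic conditions from a gas-pack system, 37 °C, 18–24 h. OD600 read; MIC = lowest concentration with no visible growth; n = 3.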

Klebsiella variicola = assay: Antimicrobial activity against Klebsiella variicola after 18 to 24 hrs in aerobic condition by two-fold serial dilutions method; assay type: functional; summary of the method: as §3
Cutibacterium acnes = assay: Bactericidal activity against Propionibacterium acnes in aerobic condition; assay type: functional, organism-based; summary of the method: as §1
Fusarium oxysporum = assay: Antifungal activity against Fusarium oxysporum after 2 to 5 days by two-fold serial dilutions method; assay type: functional
Summary of the method: (§4)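 Broth two-fold serial dilution MIC, 0 to 500 µM (1:2 steps), from 200 mM DMSO stocks; 0.2% DMSO final as vehicle control. Inoculum about 10^5 cells/mL. Strains maintained on potato dextrose agar and in RPMI medium. Plates held at room temperature for 2 to 5 days, OD600 read; MIC = lowest concentration preventing visible growth; independent triplicate.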

Fusarium graminearum = assay: Antifungal activity against Fusarium graminearum after 2 to 5 days by two-fold serial dilutions method; assay type: functional
Summary of the method: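 F. graminearum grown on potato dextrose agar and in RPMI medium. Broth microdilution by NCCLS, two-fold serial dilution 0–500 µM, DMSO 0.2% final as vehicle control. Plates kept at room temperature 2 to 5 days, OD600 read; MIC taken as lowest concentration with no visible growth. Independent triplicate.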

Candida albicans = assay: Antifungal activity against Candida albicans after 2 to 5 days by two-fold serial dilutions method; assay type: functional
IMR-90 = assay: Cytotoxicity against human IMR90 cells assessed as reduction in cell viability after 48 hrs by Resazurin dye-based assay; settings: for IC50: Homo sapiens, IMR-90, 48 h; for Activity: human, imr-90, 48 h
Summary of the method: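 Normal human lung epithelial (BEAS-2B) and lung fibroblast (IMR-90) cells were grown in DMEM with 10% FCS. Cells were seeded at ~10^4/well, grown to confluence (48–72 h), then exposed to increasing concentrations for 48 h at 37 °C, 5% CO2, with 0.2% DMSO as control. Resazurin was added for 4 h and fluorescence read at 530/590 nm. Viability was normalized to DMSO wells and IC50 calculated.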

Escherichia coli [4] = assay: Antimicrobial activity against Escherichia coli after 18 to 24 hrs in aerobic condition by two-fold serial dilutions method; assay type: functional; summary of the method: as §3
Citrobacter rodentium [5] = assay: Bactericidal activity against Citrobacter rodentium in aerobic condition; assay type: functional, organism-based; summary of the method: as §1
Stachybotrys chartarum [6] = assay: Fungicidal activity against Stachybotrys chartarum; assay type: functional, organism-based; summary of the method: as §2
Escherichia coli [7] = assay: Antimicrobial activity against Escherichia coli MRS after 18 to 24 hrs in aerobic condition by two-fold serial dilutions method; assay type: functional; summary of the method: as §3
[8] = tested on: Bacteroides thetaiotaomicron; assay: Bactericidal activity against Bacteroides thetaiotaomicron in anaerobic condition; assay type: functional, organism-based; summary of the method: as §1
Citrobacter farmeri = assay: Antimicrobial activity against Citrobacter farmeri after 18 to 24 hrs in aerobic condition by two-fold serial dilutions method; assay type: functional; summary of the method: as §3
Clostridium botulinum = assay: Antimicrobial activity against Clostridium botulinum after 18 to 24 hrs in anaerobic condition by two-fold serial dilutions method; assay type: functional
Stachybotrys chartarum [9] = assay: Antifungal activity against Stachybotrys chartarum after 2 to 5 days by two-fold serial dilutions method; assay type: functional; summary of the method: as §4
Vibrio alginolyticus = assay: Antimicrobial activity against Vibrio alginolyticus after 18 to 24 hrs in aerobic condition by two-fold serial dilutions method; assay type: functional; summary of the method: as §3
Enterococcus faecalis [10] = assay: Bactericidal activity against Enterococcus faecalis in anaerobic condition; assay type: functional, organism-based; summary of the method: as §1
Citrobacter rodentium [11] = assay: Antimicrobial activity against Citrobacter rodentium after 18 to 24 hrs in aerobic condition by two-fold serial dilutions method; assay type: functional; summary of the method: as §3
Shigella flexneri = assay: Antimicrobial activity against Shigella flexneri after 18 to 24 hrs in aerobic condition by two-fold serial dilutions method; assay type: functional; summary of the method: as §3
Escherichia coli [12] = assay: Bactericidal activity against Escherichia coli in aerobic condition; assay type: functional, organism-based; summary of the method: as §1

COc1cc(/C=C2\Oc3cc(O)cc(O)c3C2=O)ccc1OCc1ccccc1
Activity (Bacillus subtilis): Active | Activity (Salmonella enterica): Active | Activity (Blautia producta): Active | Activity (Penicillium verrucosum): Active | Activity [1]: Active | Activity (Escherichia coli [2]): Active | MIC (Clostridium perfringens): 31.2 to 62.5 µM (≈ 12.2 to 24.4 µg/mL) | MIC (Vibrio diabolicus): > 500 µM | MIC (Enterococcus faecalis [3]): 15.6 to 31.2 µM (≈ 6.09 to 12.2 µg/mL) | MIC (Klebsiella variicola): > 500 µM | Activity (Cutibacterium acnes): Active | MIC (Fusarium oxysporum): > 500 µM | MIC (Fusarium graminearum): 500 µM (≈ 195 µg/mL) | MIC (Candida albicans): 125 µM (≈ 48.8 µg/mL) | IC50 (IMR-90): 340 µM | Activity (IMR-90): Dose-dependent effect | MIC (Escherichia coli [4]): > 500 µM | Activity (Citrobacter rodentium [5]): Active | Activity (Stachybotrys chartarum [6]): Active | MIC (Escherichia coli [7]): > 500 µM | Activity [8]: Active | MIC (Citrobacter farmeri): > 500 µM | MIC (Clostridium botulinum): 62.5 µM (≈ 24.4 µg/mL) | MIC (Stachybotrys chartarum [9]): > 500 µM | MIC (Vibrio alginolyticus): 3.9 µM (≈ 1.52 µg/mL) | Activity (Enterococcus faecalis [10]): Active | MIC (Citrobacter rodentium [11]): > 500 µM | MIC (Shigella flexneri): > 500 µM | Activity (Escherichia coli [12]): Active

O=C1/C(=C/c2ccc(F)cc2)Oc2cc(O)cc(O)c21
Activity (Bacillus subtilis): Active | Activity (Salmonella enterica): Active | Activity (Blautia producta): Active | Activity (Penicillium verrucosum): Active | Activity [1]: Active | Activity (Escherichia coli [2]): Active | MIC (Clostridium perfringens): 31.2 to 62.5 µM (≈ 8.51 to 17 µg/mL) | MIC (Vibrio diabolicus): > 500 µM | MIC (Enterococcus faecalis [3]): 125 to 250 µM (≈ 34 to 68.1 µg/mL) | MIC (Klebsiella variicola): > 500 µM | Activity (Cutibacterium acnes): Active | MIC (Fusarium oxysporum): > 500 µM | MIC (Fusarium graminearum): > 500 µM | MIC (Candida albicans): > 500 µM | IC50 (IMR-90): 620 µM | Activity (IMR-90): Dose-dependent effect | MIC (Escherichia coli [4]): > 500 µM | Activity (Citrobacter rodentium [5]): Active | Activity (Stachybotrys chartarum [6]): Active | MIC (Escherichia coli [7]): > 500 µM | Activity [8]: Active | MIC (Citrobacter farmeri): > 500 µM | MIC (Clostridium botulinum): 500 µM (≈ 136 µg/mL) | MIC (Stachybotrys chartarum [9]): > 500 µM | MIC (Vibrio alginolyticus): 125 µM (≈ 34 µg/mL) | Activity (Enterococcus faecalis [10]): Active | MIC (Citrobacter rodentium [11]): > 500 µM | MIC (Shigella flexneri): > 500 µM | Activity (Escherichia coli [12]): Active

O=C1/C(=C/c2ccccc2)Oc2cc(O)cc(O)c21
Activity (Bacillus subtilis): Active | Activity (Salmonella enterica): Active | Activity (Blautia producta): Active | Activity (Penicillium verrucosum): Active | Activity [1]: Active | Activity (Escherichia coli [2]): Active | MIC (Clostridium perfringens): 7.8 µM (≈ 1.98 µg/mL) | MIC (Vibrio diabolicus): > 500 µM | MIC (Enterococcus faecalis [3]): 15.6 µM (≈ 3.97 µg/mL) | MIC (Klebsiella variicola): > 500 µM | Activity (Cutibacterium acnes): Active | MIC (Fusarium oxysporum): > 500 µM | MIC (Fusarium graminearum): 31.2 µM (≈ 7.95 µg/mL) | MIC (Candida albicans): > 500 µM | IC50 (IMR-90): 250 µM | Activity (IMR-90): Dose-dependent effect | MIC (Escherichia coli [4]): > 500 µM | Activity (Citrobacter rodentium [5]): Active | Activity (Stachybotrys chartarum [6]): Active | MIC (Escherichia coli [7]): > 500 µM | Activity [8]: Active | MIC (Citrobacter farmeri): > 500 µM | MIC (Clostridium botulinum): 500 µM (≈ 127 µg/mL) | MIC (Stachybotrys chartarum [9]): > 500 µM | MIC (Vibrio alginolyticus): 31.2 µM (≈ 7.95 µg/mL) | Activity (Enterococcus faecalis [10]): Active | MIC (Citrobacter rodentium [11]): > 500 µM | MIC (Shigella flexneri): > 500 µM | Activity (Escherichia coli [12]): Active

Source: ChEMBL document CHEMBL4400513, “Aurone derivatives as promising antibacterial agents against resistant Gram-positive pathogens” (Eur J Med Chem, 2019)
